Measured values published in publication PMC3131534 (Chemistry & biology, 2011).

What was measured:
PfSENP1 = details: P. falciparum lysates; ref Ponder et al. Submitted; cited from earlier work
ΔNhSENP1 = target: T1, ΔNhSENP1 (Homo sapiens, UniProt Q9P0U3); assay: ProSUMO processing; format: biochemical; details: 100nM ΔNhSENP1, 0–100μM compound, 30 min pre-treatment
T1 sequence (Q9P0U3 450-613 limits assumed): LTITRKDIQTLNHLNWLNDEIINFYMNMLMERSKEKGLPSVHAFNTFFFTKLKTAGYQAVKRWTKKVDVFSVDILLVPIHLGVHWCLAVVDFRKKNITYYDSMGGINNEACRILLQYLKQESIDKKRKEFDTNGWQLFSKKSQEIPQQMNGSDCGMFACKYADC
In short: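 ΔNhSENP1 (100 nM) was pretreated with inhibitor for 30 min in 50 mM Tris pH 7.4, 5 mM NaCl, 5 mM DTT (37 °C in methods, room temperature in legend). It then cleaved recombinant hSUMO1 carrying its full pro-sequence and a C-terminal His6 tag for 1 h at 37 °C. Loss of the pro-region and tag was scored as a band shift on SDS-PAGE with Gelcode Blue stain, beside a substrate-only lane.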

human DUB UCHL3 = target: T2, human DUB UCHL3 (Homo sapiens, UniProt P15374); assay: Cross-reactivity against purified DUB; format: biochemical; details: purified enzyme, Figure S4
T2 sequence (P15374 1-230): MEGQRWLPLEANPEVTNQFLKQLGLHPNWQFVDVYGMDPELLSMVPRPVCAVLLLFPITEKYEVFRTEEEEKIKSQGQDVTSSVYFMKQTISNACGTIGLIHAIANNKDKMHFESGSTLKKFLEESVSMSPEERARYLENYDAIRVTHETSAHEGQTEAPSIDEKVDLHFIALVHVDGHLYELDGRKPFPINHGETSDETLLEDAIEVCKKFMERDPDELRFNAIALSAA

[1] = Stability of the epoxide in aqueous media; format: physicochemical; details: relative to aza-aspartic acid epoxides
human SENP8 = target: T3, human SENP8 (Homo sapiens, UniProt Q96LD8); assay: Cross-reactivity against purified deNEDDylase; format: biochemical; details: purified enzyme, Figure S4
T3 sequence (Q96LD8 1-212): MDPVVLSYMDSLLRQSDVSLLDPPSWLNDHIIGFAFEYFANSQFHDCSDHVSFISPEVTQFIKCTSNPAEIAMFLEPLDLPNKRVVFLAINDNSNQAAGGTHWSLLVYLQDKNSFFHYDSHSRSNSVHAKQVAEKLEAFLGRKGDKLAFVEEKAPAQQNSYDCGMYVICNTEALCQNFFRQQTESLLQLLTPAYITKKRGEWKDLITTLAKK

endogenous SENP6 = target: T4, endogenous SENP6 (Homo sapiens, UniProt Q9GZR1); assay: Cell lysate treatment, competition of HA-SUMO2vme labeling; format: binding; details: treatment of cell lysates
T4 sequence (Q9GZR1 1-1112): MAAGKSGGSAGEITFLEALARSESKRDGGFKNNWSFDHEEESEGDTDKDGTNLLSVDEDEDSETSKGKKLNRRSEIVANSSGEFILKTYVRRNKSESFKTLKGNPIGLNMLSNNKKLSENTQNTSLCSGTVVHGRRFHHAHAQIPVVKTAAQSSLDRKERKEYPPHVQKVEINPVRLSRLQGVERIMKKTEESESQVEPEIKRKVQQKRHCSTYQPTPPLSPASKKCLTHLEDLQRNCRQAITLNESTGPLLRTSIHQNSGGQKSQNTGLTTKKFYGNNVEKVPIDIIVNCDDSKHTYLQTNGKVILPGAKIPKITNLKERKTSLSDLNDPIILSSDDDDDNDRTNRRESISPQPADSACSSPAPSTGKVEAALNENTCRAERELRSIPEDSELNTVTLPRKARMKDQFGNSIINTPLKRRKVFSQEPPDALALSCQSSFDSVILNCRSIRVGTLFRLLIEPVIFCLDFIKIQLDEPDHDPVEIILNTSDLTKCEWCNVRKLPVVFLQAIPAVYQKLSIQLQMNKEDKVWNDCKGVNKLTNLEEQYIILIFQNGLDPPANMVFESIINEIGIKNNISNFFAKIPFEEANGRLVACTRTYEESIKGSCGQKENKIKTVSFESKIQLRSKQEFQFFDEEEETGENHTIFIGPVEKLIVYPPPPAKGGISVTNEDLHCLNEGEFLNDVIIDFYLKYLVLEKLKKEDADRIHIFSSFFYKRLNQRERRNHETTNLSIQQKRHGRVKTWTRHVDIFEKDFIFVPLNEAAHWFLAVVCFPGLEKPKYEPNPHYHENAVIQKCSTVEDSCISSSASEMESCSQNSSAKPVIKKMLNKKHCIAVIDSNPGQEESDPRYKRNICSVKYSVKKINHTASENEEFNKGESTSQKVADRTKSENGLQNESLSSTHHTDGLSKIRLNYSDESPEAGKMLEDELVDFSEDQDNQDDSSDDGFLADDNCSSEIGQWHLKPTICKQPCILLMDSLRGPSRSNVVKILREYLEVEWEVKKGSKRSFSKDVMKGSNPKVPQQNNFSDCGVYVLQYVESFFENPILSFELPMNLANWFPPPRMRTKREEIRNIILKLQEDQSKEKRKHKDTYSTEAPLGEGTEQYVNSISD

[2] = tested on: DUBs in HEK293 cell lysates; assay: Competition of HA-Ubvme probe labeling in HEK293 cell lysates; format: binding, human; details: Figure S4
endogenous SENP1 = target: T5, endogenous SENP1 (Homo sapiens, UniProt Q9P0U3); assay: Cell lysate treatment, competition of HA-SUMO2vme labeling; format: binding; details: treatment of cell lysates
T5 sequence (Q9P0U3 1-644): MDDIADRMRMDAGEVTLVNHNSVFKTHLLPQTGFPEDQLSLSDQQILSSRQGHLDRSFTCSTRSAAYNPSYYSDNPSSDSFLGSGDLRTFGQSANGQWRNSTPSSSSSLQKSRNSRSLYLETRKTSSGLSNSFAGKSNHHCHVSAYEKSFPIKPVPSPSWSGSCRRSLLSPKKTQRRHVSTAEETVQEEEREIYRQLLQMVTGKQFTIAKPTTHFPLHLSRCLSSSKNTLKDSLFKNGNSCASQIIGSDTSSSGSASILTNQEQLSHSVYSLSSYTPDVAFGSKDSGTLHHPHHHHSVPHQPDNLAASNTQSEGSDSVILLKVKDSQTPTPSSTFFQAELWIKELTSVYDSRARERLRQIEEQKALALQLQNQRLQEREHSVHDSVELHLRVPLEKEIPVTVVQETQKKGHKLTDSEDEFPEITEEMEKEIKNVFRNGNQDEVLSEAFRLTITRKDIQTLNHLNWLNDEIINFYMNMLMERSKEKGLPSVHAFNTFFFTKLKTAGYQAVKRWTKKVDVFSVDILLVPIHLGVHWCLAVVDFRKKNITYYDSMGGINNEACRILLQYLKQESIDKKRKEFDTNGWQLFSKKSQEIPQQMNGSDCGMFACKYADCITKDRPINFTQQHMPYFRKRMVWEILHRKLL

ΔNhSENPs1, 2, 5, 6 and 7 = assay: Fluorogenic substrate screen against the panel of recombinant hSENPs; format: biochemical, human; details: 50μM inhibitor, 1 hour preincubation, heat map Figure 4
In short: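 Recombinant N-terminally truncated hSENPs were preincubated 1 h at 37 °C with 50 μM inhibitor in 50 mM Tris pH 8.0, 20 mM NaCl, 10 mM DTT. The enzyme level is given only for hSENP1, at 2 μM final. Then 100 nM Ac-QTGG-AFC (SENP1, 2, 5) or Ac-LRGG-AFC (SENP6, 7) was added. AFC release was read at 405/510 nm, 37 °C. Slope (RFU/min) was taken relative to DMSO (100%), averaging independent triplicates.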

Compound	activity against UCHL3 (human DUB UCHL3)	activity against hSENP8 (human SENP8)	relative inhibitor potency in the fixed concentration screen (ΔNhSENPs1, 2, 5, 6 and 7)	also measured
O=C(O)CN(NC(=O)c1ccc(CNC(=O)c2cccc(C(=O)O)c2)cc1)C(=O)[C@H]1O[C@@H]1C(=O)N(Cc1cccc2ccccc12)Cc1cccc2ccccc12 [JCP666]	–	–	–	potency against parasite SENP (PfSENP1): effectively blocked PfSENP activity
O=C(O)c1cccc(C(=O)NCc2ccc(C(=O)NNC(=O)[C@H]3O[C@@H]3C(=O)N(Cc3cccc4ccccc34)Cc3cccc4ccccc34)cc2)c1 [VEA260]	virtually no activity against either enzyme	virtually no activity against either enzyme	–	activity in ProSUMO processing assay (ΔNhSENP1): retained full activity against hSENP1; stability of the compound [1]: more stable compound
O=C(CNC(=O)c1ccc(CNC(=O)c2cccc(C(=O)O)c2)cc1)COC(=O)c1c2ccccc2cc2ccccc12 [VEA401]	–	–	–	block of endogenous SENP6 labeling by HA-SUMO2vme probe (endogenous SENP6): not able to find conditions in which we could treat cell lysates with VEA401 and block labeling of endogenous SENP1 or SENP6; block of DUB labeling by HA-Ubvme probe [2]: did not block labeling of DUBs; block of endogenous SENP1 labeling by HA-SUMO2vme probe (endogenous SENP1): not able to find conditions in which we could treat cell lysates with VEA401 and block labeling of endogenous SENP1 or SENP6

Second part, led by results:

activity against UCHL3 (human DUB UCHL3)	Compound	activity against hSENP8 (human SENP8)	relative inhibitor potency in the fixed concentration screen (ΔNhSENPs1, 2, 5, 6 and 7)	also measured
only activity against hSENP8	C[C@H](O)C(NC(=O)[C@H](CCC(N)=O)NC(=O)Cc1ccc(O)c([N+](=O)[O-])c1)C(=O)NCC(=O)NCC(=O)COC(=O)c1c2ccccc2cc2ccccc12 (some centres unmarked) [VEA499]	only activity against hSENP8	substantially more potent than the tripeptide (VEA498) equivalent	–
only activity against hSENP8	CC(C)C[C@H](NC(=O)Cc1ccc(O)c([N+](=O)[O-])c1)C(=O)N[C@@H](CCCN=C(N)N)C(=O)NCC(=O)NCC(=O)COC(=O)c1c2ccccc2cc2ccccc12 [VEA561]	only activity against hSENP8	most potent towards hSENP6 and hSENP7	–
